Assay outcomes: PubChem BioAssay, several laboratories
An excerpt weighted towards active compounds, which were near 1.8% of everything screened.
NSD2 HMT inh – NSD2 (human) methyltransferase inhibition; O96028; NSD2 peptide methylation, AlphaScreen, 120 min; inhibition, % at 12.5 µM; hit rate 0.54% among 310,000; AID 743445; in the data active = inhibition above about 50%
TDP2 inh – TDP2 (human) inhibition, absorbance primary screen. O95551. hit rate 0.34% among 370,000. inhibition, % at 12.8 µM. recombinant TDP2, T5PNP hydrolysis, p-nitrophenol absorbance 415 nm;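 active = inhibition above the mean of all tested compounds plus 3 SD, set per campaign, cut at about 25% in these data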;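 also: 0% = DMSO with enzyme and 100% = buffer with substrate but no TDP2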
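Material: recombinant human TDP2; quantity: TDP2 enzyme at 120 nM final; medium: Tris-HCl pH 7.5 with MgCl2; compound: single concentration, 12.8 µM nominal, with 1% DMSO; incubation: 2 h enzyme incubation at 37 °C; signal: epi absorbance; measure: percent inhibition; benchmarks: high control without enzyme, low control DMSO plus TDP2; repeats: singlicate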
UHRF1 binding – UHRF1 methyl-DNA binding inhibition; Q96T88; UHRF1 binding to methylated oligo, TR-FRET; inhibition, % at 4.4 µM; hit rate 0.75% among 370,000; AID 687016; in the data active = inhibition above about 21%;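 also: UHRF1 SRA domain binding a hemimethylated CpG hairpin DNA probe; 0% = median of test compound wells and 100% = reference inhibitor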
LEDGF integ inh – blocks HIV-1 LEDGF/p75-dependent DNA integration; TR-FRET IN-LEDGF/p75 DNA integration, Eu/Cy5; inhibition, % at 3.7 µM; hit rate 0.64% among 370,000; AID 743269;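 active = inhibition above the screen-wide mean plus 3 SD, cut at about 13% in these data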;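 also: signal is the Cy5 over europium emission ratio at 671 and 618 nm; 0% = plate median of compound wells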
MBD2 inh – inhibitors of human MBD2 binding to methylated oligonucleotide | TR-FRET | inhibition, % at 4.4 µM | hit rate 0.31% among 370,000 | Q9UBB5; in the data active = inhibition above about 13%
Casp6 inh – inhibitors of human caspase-6 | purified caspase-6, Z-VEID-R110 cleavage fluorescence | hit rate 0.53% among 350,000 | inhibition, % at 12.5 µM;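 active = mean inhibition across replicates at least about 35%, with every replicate also reaching that limit, limit read from the data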;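 also: 0% = median of neutral control wells and 100% = no fluorescence left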
IN multimer up – activates HIV-1 integrase multimerization in LEDGF counter-screen; TR-FRET HIV-1 integrase multimerization, biochemical; activation, % at 7.7 µM; hit rate 17% among 2,000; shares compounds with LEDGF integ inh; in the data active = activation above about 8.9%
TRFRET interf – counter-screen for LEDGF/p75 integration inhibitors: TR-FRET optical interference. shares compounds with LEDGF integ inh. TR-FRET optical interference counterscreen, HIV-1 IN multimerization. inhibition, % at 7.7 µM. 2,000 tested, under 10 active. AID 1053135;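 active = inhibition above the mean over all tested compounds plus 3 SD, which no compound reached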;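 also: 0% = integrase with antibodies and DMSO and 100% = antibodies without integrase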
LEDGF integ conf – confirmation of HIV-1 LEDGF/p75-dependent integration inhibitors; hit rate 36% among 2,000; shares compounds with LEDGF integ inh; inhibition, % at 3.7 µM; TR-FRET LEDGF/p75-dependent HIV-1 integration, biochemical; AID 1053136; in the data active = inhibition above about 14%
Active calls of the source: *.

For CN(C(=S)NC(=O)c1ccccc1)c1c(N)n(Cc2ccccc2)c(=O)[nH]c1=O the results were NSD2 HMT inh -0.9, TDP2 inh 4.5, UHRF1 binding 0.2, LEDGF integ inh 0.2, MBD2 inh 1.1 and Casp6 inh -0.9.
`NCCN1CCN(CC(=O)N2c3ccccc3C(=O)Nc3cccnc32)CC1` gave TDP2 inh -15.9, UHRF1 binding 8.7, LEDGF integ inh 5.3, MBD2 inh -3.1 and Casp6 inh -25.0.
`N#Cc1c(SCC(=O)Nc2cccc(F)c2)sc2c(O)cc(=O)[nH]c12` gave NSD2 HMT inh 3.5, TDP2 inh -3.4, UHRF1 binding 30.2*, LEDGF integ inh 17.5*, MBD2 inh 8.6, Casp6 inh 43.7*, IN multimer up 7.5, TRFRET interf -37.7 and LEDGF integ conf 5.1.
For CCOc1ccc(Nc2ccc(N)c(S(=O)(=O)O)c2)cc1 the results were TDP2 inh -4.5, UHRF1 binding 16.6, LEDGF integ inh 38.3*, MBD2 inh 0.1, Casp6 inh 92.2*, IN multimer up 13.7*, TRFRET interf -69.0 and LEDGF integ conf 18.7*.
For c1ccc(-c2noc(CN3CCN(C(c4ccccc4)c4ccccc4)CC3)n2)cc1 the results were NSD2 HMT inh 0.7, TDP2 inh 11.7, UHRF1 binding -0.3, LEDGF integ inh 15.2*, MBD2 inh -0.7, IN multimer up 0.3, TRFRET interf -1.5 and LEDGF integ conf -1.0.
For COc1cccc(NC(=O)C2CCCN2C(=O)Nc2ccccc2)c1 (stereo not drawn) the results were NSD2 HMT inh 1.6, TDP2 inh 2.3, UHRF1 binding -2.0, LEDGF integ inh -0.2 and MBD2 inh -0.1.
CN1c2ccc(-c3ccc(F)cc3)cc2[C@H]2[C@H](CCN2S(=O)(=O)c2cccc(F)c2)[C@@H]1CO was read as Casp6 inh 3.0.
For Cc1noc(C)c1NC(=O)Nc1ccc2c(c1)C(=O)N([C@H](C)CO)C[C@@H](C)[C@H](CN(C)S(=O)(=O)c1c(C)noc1C)OCCCC[C@@H](C)O2 the results were Casp6 inh 2.1.
`NC(=O)NCC#Cc1ccc2c(c1)[C@]1(C(=O)N2)[C@H](c2ccccc2OCCO)N2[C@H](c3ccccc3)[C@H](c3ccccc3)OC(=O)[C@H]2[C@@H]1C(=O)O` gave Casp6 inh 1.0.
Screening Cn1c(=O)c2c(nc(NN=C3CCCC3)n2C)n(C)c1=O returned NSD2 HMT inh 2.3, TDP2 inh 6.5, UHRF1 binding 2.1, LEDGF integ inh 19.2*, MBD2 inh -1.4, Casp6 inh 1.3, IN multimer up 6.5, TRFRET interf -32.6 and LEDGF integ conf 10.3.
CNC(=O)C[C@H]1CC[C@@H]2[C@H](COC[C@H](O)CN2Cc2ccc(C(F)(F)F)cc2)O1 was read as Casp6 inh 3.9.
`CC(C(=O)N(C)C1CCS(=O)(=O)C1)N1C(=O)/C(=C/c2ccco2)SC1=S` (stereo not drawn) gave NSD2 HMT inh 25.8, TDP2 inh -6.8, UHRF1 binding 12.9, LEDGF integ inh 29.7*, MBD2 inh -2.0, Casp6 inh 45.1*, IN multimer up 1.6, TRFRET interf -8.2 and LEDGF integ conf 15.0*.
For CCCC#Cc1cnc2c(c1)C(=O)N([C@@H](C)CO)C[C@@H](C)[C@@H](CN(C)C(=O)NC1CCCC1)O2 the results were Casp6 inh -0.3.
`S=C(NCCc1ccccc1)N1CCOCC1` gave NSD2 HMT inh -3.2, TDP2 inh -0.4, UHRF1 binding -2.6, LEDGF integ inh 1.1 and MBD2 inh 0.2.
`Fc1ccc(-c2nc3ccc(Cl)cn3c2Cc2ccccc2)cc1` gave TDP2 inh 3.2, UHRF1 binding -2.4, LEDGF integ inh 0.9, MBD2 inh 2.6 and Casp6 inh -4.2.
Screening Cc1ccc(S(=O)(=O)N(C)C[C@H]2OCCCC[C@@H](C)Oc3ccc(NC(=O)Nc4cccc5ccccc45)cc3C(=O)N([C@@H](C)CO)C[C@@H]2C)cc1 returned Casp6 inh -0.6.
COc1ccc(N(CC(=O)Nc2cccc(N(C)S(C)(=O)=O)c2)S(=O)(=O)c2ccccc2)cc1Cl was read as NSD2 HMT inh -0.5, TDP2 inh -1.4, UHRF1 binding -1.8, LEDGF integ inh 43.8*, MBD2 inh -4.0, Casp6 inh -0.9, IN multimer up 2.3, TRFRET interf -8.2 and LEDGF integ conf -2.8.
Screening Cc1c2ccccc2nc2c(F)c(NC(C)C)c(F)c(F)c12 returned NSD2 HMT inh -3.8, TDP2 inh 1.8, UHRF1 binding -6.4, LEDGF integ inh 13.5*, MBD2 inh -5.7, IN multimer up 1.4, TRFRET interf -5.3 and LEDGF integ conf 3.7.
Screening O=C(C1=C(O)C(=O)N(c2nc3ccc(Cl)cc3s2)C1c1ccco1)c1ccco1 (stereo not drawn) returned NSD2 HMT inh 0.4, TDP2 inh 2.2, UHRF1 binding 24.4*, LEDGF integ inh 20.2*, MBD2 inh 9.6, Casp6 inh 88.3*, IN multimer up 7.2, TRFRET interf -36.1 and LEDGF integ conf 21.1*.
Screening O=C(NCc1n[nH]c(=S)n1-c1ccccc1)c1ccco1 returned NSD2 HMT inh 2.3, TDP2 inh 7.0, UHRF1 binding 1.2, LEDGF integ inh 14.9*, MBD2 inh 7.6, IN multimer up -0.4, TRFRET interf 2.2 and LEDGF integ conf -7.9.
Screening CCCc1nc2ccc(C)cn2c1Cc1cccc(Cl)c1 returned TDP2 inh -5.5, UHRF1 binding 20.5, LEDGF integ inh 4.3, MBD2 inh 9.1 and Casp6 inh -2.4.
`COc1ccc(C(C)(NC(C)=O)c2nc(-c3cccc(C(F)(F)F)c3)cs2)cc1` (stereo not drawn) gave NSD2 HMT inh 0.8, TDP2 inh -1.8, UHRF1 binding -1.3, LEDGF integ inh 16.5*, MBD2 inh -0.4, Casp6 inh 2.9, IN multimer up -0.7, TRFRET interf 3.5 and LEDGF integ conf -8.8.
Cc1ccc(C(=O)Nc2cccc(-c3cnc4ccccc4n3)c2)cc1 was read as NSD2 HMT inh -1.0, TDP2 inh 1.9, UHRF1 binding -1.8, LEDGF integ inh -2.3 and MBD2 inh 3.1.
Screening CCN(CC)c1ccc(C(=C2C=CC(=[N+](CC)CC)C=C2)c2ccccc2)cc1 returned NSD2 HMT inh 27.0, TDP2 inh 8.7, UHRF1 binding -1.5, LEDGF integ inh 1.1, MBD2 inh -3.0 and Casp6 inh 3.2.
`CCOC(=O)[C@]12CCC=C1N(Cc1ccc3c(c1)OCO3)C(=O)[C@H](CC(=O)NCCCCc1ccccc1)C2` gave TDP2 inh -8.5, UHRF1 binding 1.4, LEDGF integ inh -7.1, MBD2 inh 9.4 and Casp6 inh -0.7.
